Consider two molecules from ChEMBL document CHEMBL1130800, “Complexation of okadaic acid: a preliminary study” (1998).

Common to all, as to format: functional
The species entered for assay [1] is Rattus norvegicus. Put plainly: Decrease in tone in estrogen-primed rat uterus at 20 uM in [Ca2+] free K+free solution. Summed up: (§1)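 Uterine strips from estradiol benzoate-primed (100 μg Kg⁻¹ ip, 24 h) virgin female Wistar rats, 200-250 g, in Sund's PSS (Ca²⁺-free, Na⁺/Ca²⁺-free, or K⁺/Ca²⁺-free with KCl omitted), 32°C, 95% O₂/5% CO₂, 0.5 g resting force. One 20 μM application per strip. Isometric tension decline measured at 120 min, as % of the agent's maximal tension increase. Mean ± s.e.m.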

The species named for assay [2] is Rattus norvegicus. As to the kind of experiment: Time to peak tension(min) in estrogen-primed rat uterus at 20 uM in Ca+2-free solution. Summed up:
(§2)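 Isometric recording at 32°C of uterine strips from estrogen-primed (100 μg Kg⁻¹ ip estradiol benzoate, 24 h prior) female Wistar rats, in Ca²⁺-free, Na⁺/Ca²⁺-free or K⁺/Ca²⁺-free Sund's PSS. Each strip received one 20 μM application. Time to peak tension (min) measured from the onset of the tension increase. Mean ± s.e.m.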

The species entered for assay [3] is Rattus norvegicus. As to the kind of experiment: Time to peak tension(min) in estrogen-primed rat uterus at 20 uM in [Ca2+] free K+free solution. Summed up:
as §2

The species entered for assay [4] is Rattus norvegicus. Put plainly: Duration of plateau(min) in estrogen-primed rat uterus at 20 uM in [Ca2+] free K+free solution. Summed up:
(§3)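 Estrus-confirmed, oestrogen-primed rat uterine longitudinal strips in Ca²⁺-free, Na⁺/Ca²⁺-free or K⁺/Ca²⁺-free Sund's PSS at 32°C, gassed 95% O₂/5% CO₂. Strips equilibrated 45 min, then given repeated ACh 1 mM until responses were reproducible. A single 20 μM dose per strip. Contraction plateau duration (min) taken from isometric recordings. Mean ± s.e.m.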

The species named for assay [5] is Rattus norvegicus. Put plainly: Decrease in tone in estrogen-primed rat uterus at 20 uM in Ca+2-free solution. Summed up:
as §1

Assay [6] is filed under the species Rattus norvegicus. Put plainly: Emax value in estrogen-primed rat uterus at 20 uM in Ca+2-free solution. Summed up: (§4)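 Strips from oestrogen-primed Wistar rat uterus, 0.5 g resting force, in Sund's PSS variants (Ca²⁺-free; Na⁺- and Ca²⁺-free; K⁺- and Ca²⁺-free) at 32°C. A single 20 μM addition per strip. Maximal isometric contraction expressed as % of the maximal tension evoked by ACh 1 mM in the same strip. Mean ± s.e.m.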

The species entered for assay [7] is Rattus norvegicus. As to the kind of experiment: Decrease in tone in estrogen-primed rat uterus at 20 uM in [Ca2+] free Na+free solution. Summed up:
as §1

For assay [8], the species on record is Rattus norvegicus. Put plainly: Duration of plateau(min) in estrogen-primed rat uterus at 20 uM in [Ca2+] free Na+free solution. Summed up: as §3
Assay [9] is filed under the species Rattus norvegicus. Put plainly: Time to peak tension(min) in estrogen-primed rat uterus at 20 uM in [Ca2+] free Na+free solution. Summed up: as §2
For assay [10], the species on record is Rattus norvegicus. Put plainly: Emax value in estrogen-primed rat uterus at 20 uM in Ca+2-free K+free solution. Summed up:
as §4

The species entered for assay [11] is Rattus norvegicus. As to the kind of experiment: Duration of plateau(min) in estrogen-primed rat uterus at 20 uM in Ca+2-free solution. Summed up: as §3
Assay [12] is filed under the species Rattus norvegicus. Put plainly: Emax value in estrogen-primed rat uterus at 20 uM in [Ca2+] free Na+free solution. Summed up:
as §4

Regarding `C=C1[C@@H](O)[C@@H]2O[C@]3(CC[C@H](/C=C/[C@@H](C)[C@@H]4CC(C)=C[C@@]5(O[C@H](C[C@@](C)(O)C(=O)O)CC[C@H]5O)O4)O3)CC[C@H]2O[C@@H]1[C@@H](O)C[C@H](C)[C@H]1O[C@@]2(CCCCO2)CC[C@H]1C` [OKADAIC ACID], the Decrease in tone in assay [1] was 58.1; in [5], 85.7; in [7], 94.8. Also, the “Time to peak tension” value in assay [2] is 27.2 min; in assay [3] it was 28.5 min; in [9], 25.1 min. Besides, the Duration of plateau in assay [4] was determined as 12.8 min; in assay [8] it was 3.8 min; in assay [11], 2.1 min. For the same molecule, the Emax in assay [6] worked out at 107.9; in [10], 6.2; in [12] it was 150.8.

With `C=C1[C@@H](O)[C@@H]2O[C@@]3(CCC2O[C@@H]1[C@@H](O)C[C@H](C)C1O[C@@]2(CCCCO2)CC[C@H]1C)CC[C@H](/C=C/[C@@H](C)[C@@H]1CC(C)=C[C@@]2(O[C@H](C[C@@](C)(O)C(=O)O)CC[C@H]2O)O1)O3` (some centres undefined), the results for the Decrease in tone in [1], in assay [5] and in assay [7] were 98, 92.8 and 93.3, respectively. Further, the “Time to peak tension” value in assay [2] was determined as 23 min; in [3], 20.7 min; in [9] it was 30.3 min. Also, the Duration of plateau in [4] is 2.9 min; in assay [8] it was 4.2 min; in assay [11], 3.7 min. Further, the Emax in assay [6] stood at 101.7; in [10], 135.2; in assay [12], 186.5.
